Test results reported in PMC3513709 (The Biochemical journal, 2012).
Positions count from the first letter of the chain named. Values belong to the compound of their own block, whether it stands above or below them.

Key:
hAMCase = details: cited from earlier work
YKL-39 = target: T1, YKL-39 (Homo sapiens, UniProt Q15782); assay: Glycan array screen; format: binding; details: AlexaFluor 488-labelled YKL-39, array of 264 glycans
T1 sequence (Q15782 27-390): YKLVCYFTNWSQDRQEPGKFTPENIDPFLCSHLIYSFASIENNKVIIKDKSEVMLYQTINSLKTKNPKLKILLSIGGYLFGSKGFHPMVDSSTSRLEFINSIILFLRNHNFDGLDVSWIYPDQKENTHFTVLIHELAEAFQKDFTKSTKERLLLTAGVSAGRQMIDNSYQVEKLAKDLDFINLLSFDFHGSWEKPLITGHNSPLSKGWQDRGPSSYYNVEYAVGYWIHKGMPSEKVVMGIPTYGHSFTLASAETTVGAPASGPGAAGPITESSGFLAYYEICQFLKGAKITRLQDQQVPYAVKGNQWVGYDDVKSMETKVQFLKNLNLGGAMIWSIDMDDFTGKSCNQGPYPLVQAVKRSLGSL
In short: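 Amino-linked natural and synthetic glycans were printed on modified glass slides, six replicates each. Dye-labelled protein was applied for 1 h at room temperature. Slides were spun dry and scanned at ex 495/em 520 nm. Means ± S.D. of four observations.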

[1] = target: T2, YKL-39 S143D/I145E active mutant (Homo sapiens, UniProt Q15782, I145E/S143D); assay: Chitinase activity assay, steady-state kinetics and inhibition; format: biochemical
T2 sequence (Q15782 27-390 S143D/I145E): T1 sequence (Q15782 27-390) with S117D, I119E
In short: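 S143D/I145E mutant was secreted from methanol-induced Pichia pastoris GS115 and purified by CM-Sepharose and size exclusion. 20 nM enzyme with 4MU-(GlcNAc)3 in 0.2 M Na2HPO4/0.1 M citric acid pH 5.5, 60 min at 37°C. Quenched with 3 M glycine/NaOH pH 10; read at ex 360/em 460 nm. Triplicates, no-enzyme blank subtracted. Kinetic parameters from curve fit over three independent experiments; Ki by non-linear regression.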

[2] = target: hCHT (human chitotriosidase) (Homo sapiens, UniProt Q13231); assay: Chitinase activity assay, steady-state kinetics; format: biochemical
hCHT (human chitotriosidase), sequence (Q13231 22-466): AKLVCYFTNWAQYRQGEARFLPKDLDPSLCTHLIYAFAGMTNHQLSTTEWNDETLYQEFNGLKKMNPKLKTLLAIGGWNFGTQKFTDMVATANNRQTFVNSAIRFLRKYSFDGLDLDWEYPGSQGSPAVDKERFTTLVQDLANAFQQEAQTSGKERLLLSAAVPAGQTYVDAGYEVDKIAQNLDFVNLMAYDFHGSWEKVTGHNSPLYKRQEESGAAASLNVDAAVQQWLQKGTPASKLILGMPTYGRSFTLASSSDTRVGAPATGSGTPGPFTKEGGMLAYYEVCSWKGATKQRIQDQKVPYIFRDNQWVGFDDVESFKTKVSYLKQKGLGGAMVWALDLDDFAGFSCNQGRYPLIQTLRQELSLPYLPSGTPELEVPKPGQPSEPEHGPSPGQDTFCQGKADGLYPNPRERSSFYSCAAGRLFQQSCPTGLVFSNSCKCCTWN
In short: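 Human chitotriosidase at 2 nM final with fluorigenic 4MU-(GlcNAc)3 in 0.2 M Na2HPO4/0.1 M citric acid pH 5.5, incubated 60 min at 37°C. Quenched with 3 M glycine/NaOH pH 10; 4MU product read at ex 360/em 460 nm. Reactions run in triplicate, with no-enzyme readings subtracted. Km and kcat from steady-state fit, means ± S.E.M. of three independent experiments.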

Compound: Cn1cnc2c1c(=O)n(CCCn1c(=O)c3[nH]cnc3n(C)c1=O)c(=O)n2C [bisdionin F]
- activity against hAMCase (hAMCase): submicromolar
- selectivity for hAMCase over hCHT (hAMCase): selectivity over hCHT

- binding to YKL-39 in glycan array (relative fluorescence) (YKL-39): strongest binders
Compound: (GlcNAc)5

- binding to YKL-39 in glycan array (relative fluorescence) (YKL-39): strongest binders
Compound: CC(=O)N[C@H]1[C@H](O[C@H]2[C@H](O)[C@@H](NC(C)=O)[C@H](O[C@H]3[C@H](O)[C@@H](NC(C)=O)C(O)O[C@@H]3CO)O[C@@H]2CO)O[C@H](CO)[C@@H](O[C@@H]2O[C@H](CO)[C@@H](O[C@@H]3O[C@H](CO)[C@@H](O[C@@H]4O[C@H](CO)[C@@H](O)[C@H](O)[C@H]4NC(C)=O)[C@H](O)[C@H]3NC(C)=O)[C@H](O)[C@H]2NC(C)=O)[C@@H]1O (stereo partly drawn) [(GlcNAc)6, chitohexaose]

- Ki [1]: 120 ± 2 µM
Compound: CCc1nc2c([nH]1)c(=O)n(CCCn1c(=O)c3c(ncn3C)n(C)c1=O)c(=O)n2C [bisdionin G, 1-{3-[3,7-dimethyl-2,6-dioxo-2,3-dihydro-6H-purin-1(7H)-yl]propyl}-8-ethyl-3-methyl-1H-purine-2,6(3H, 7H)-dione]

- kcat ([2]; fluorigenic pseudosubstrate, pH 5.5, 37°C): 15.7 ± 0.3 s⁻¹
- Km ([2]; read-out: Michaelis constant (Km), fluorigenic pseudosubstrate, pH 5.5, 37°C): 53 ± 3 µM
- kcat ([1]; YKL-39 S143D/I145E, fluorigenic pseudosubstrate, pH 5.5, 37°C): 0.02 ± 0.0002 s⁻¹
- Km ([1]; read-out: Michaelis constant (Km), YKL-39 S143D/I145E, fluorigenic pseudosubstrate, pH 5.5, 37°C): 9 ± 1 µM
Compound: CC(=O)N[C@H]1[C@H](Oc2ccc3c(C)cc(=O)oc3c2)O[C@H](CO)[C@@H](O[C@@H]2O[C@H](CO)[C@@H](O[C@@H]3O[C@H](CO)[C@@H](O)[C@H](O)[C@H]3NC(C)=O)[C@H](O)[C@H]2NC(C)=O)[C@@H]1O [4MU-(GlcNAc)3, 4-methylumbelliferyl-β-D-N,N′,N′’-triacetylchitotriose]
